# In ChEMBL document CHEMBL1145135, “Structure-activity relationships of the p38alpha MAP kinase inhibitor 1-(5-tert-butyl-2-p-tolyl-2H-pyrazol-3-yl)-3-[4-(2-morpholin-4-yl-ethoxy)naph- thalen-1-yl]urea (BIRB 796)” (J Med Chem, 2003):
# Calls of active or inactive are those of the source. The rule behind the calls is not given here.
# Legend:
# [1] = Tested for plasma level after 90 min of 10 mg/kg dose administered in mice; format: ADME, organism-based; set-up: dose 10 mg/kg; details: mouse, read-out: Activity
# How it was run: (§1)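 Plasma compound concentration (ng/mL) measured 90 min after oral dosing in LPS-stimulated mice at 10 or 30 mg/kg.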
# [2] = Tested for plasma level after 90 min of 30 mg/kg dose administered in mice; format: ADME, organism-based; set-up: dose 30 mg/kg; details: mouse, read-out: Activity; how it was run: as §1
# [3] = Partition coefficient (logP); format: physicochemical; details: octanol/water
# [4] = molecular target: Mitogen-activated protein kinase 14 (Mus musculus, UniProt P47811); test: Kd value and murine Mitogen-activated protein kinase p38 alpha complex was calculated
# Chain of Mitogen-activated protein kinase 14 (P47811 whole entry): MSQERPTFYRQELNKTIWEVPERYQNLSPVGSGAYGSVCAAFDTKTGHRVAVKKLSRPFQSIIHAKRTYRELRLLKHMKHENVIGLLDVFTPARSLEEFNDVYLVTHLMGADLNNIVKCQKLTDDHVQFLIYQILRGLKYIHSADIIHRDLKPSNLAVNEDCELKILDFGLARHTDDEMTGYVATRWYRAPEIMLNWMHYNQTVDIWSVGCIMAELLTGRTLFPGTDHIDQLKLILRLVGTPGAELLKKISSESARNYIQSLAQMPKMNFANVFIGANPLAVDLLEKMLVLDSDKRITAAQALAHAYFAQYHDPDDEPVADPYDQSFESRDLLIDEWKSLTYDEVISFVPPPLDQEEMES
# [5] = molecular target: T1, Tumor necrosis factor (Homo sapiens, UniProt P01375); test: Tested for inhibition of Tumor necrosis factor, alpha in THP cells; format: functional, cell-based
# T1 sequence (P01375 whole entry): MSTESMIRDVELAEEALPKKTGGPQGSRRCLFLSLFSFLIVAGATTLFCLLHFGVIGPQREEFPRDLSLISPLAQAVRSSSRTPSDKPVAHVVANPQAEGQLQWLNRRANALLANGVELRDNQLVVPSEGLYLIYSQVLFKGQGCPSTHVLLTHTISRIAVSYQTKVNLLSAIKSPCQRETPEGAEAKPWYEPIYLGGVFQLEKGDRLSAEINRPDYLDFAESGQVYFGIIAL
# How it was run: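 THP-1 cells preincubated with or without compound 30 min at 37 °C, 5% CO2, then stimulated with LPS (1 μg/mL final) for a further 18–24 h. Human TNF-α in supernatant measured by ELISA.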
# [6] = molecular target: T1, Tumor necrosis factor; test: Tested for inhibition of Tumor necrosis factor, alpha in human whole blood; format: functional, tissue-based
# How it was run: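 Freshly drawn heparinized human whole blood mixed with compound serially diluted in human type AB serum, held 30 min at 37 °C, then stimulated ex vivo with E. coli LPS 0111:B4 (50 ng/mL final). Incubation 5 h at 37 °C. Plasma TNF-α quantified by ELISA, DELFIA or electrochemiluminescence against an on-plate standard curve. Duplicate 11-point curves fitted to a 4-parameter logistic. EC50 is the geometric mean over at least three donors.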
# [7] = molecular target: Mitogen-activated protein kinase 14 (Mus musculus) (UniProt P47811)
# Chain of Mitogen-activated protein kinase 14 (Mus musculus) (P47811 whole entry): as the sequence (P47811 whole entry) above
# [8] = molecular target: Tumor necrosis factor (Mus musculus) (UniProt P06804); test: Tested for inhibition of Tumor necrosis factor, alpha in LPS-stimulated mice at a dose of 10 mg/kg; details: at 10 mg/kg
# Chain of Tumor necrosis factor (Mus musculus) (P06804 whole entry, looked up): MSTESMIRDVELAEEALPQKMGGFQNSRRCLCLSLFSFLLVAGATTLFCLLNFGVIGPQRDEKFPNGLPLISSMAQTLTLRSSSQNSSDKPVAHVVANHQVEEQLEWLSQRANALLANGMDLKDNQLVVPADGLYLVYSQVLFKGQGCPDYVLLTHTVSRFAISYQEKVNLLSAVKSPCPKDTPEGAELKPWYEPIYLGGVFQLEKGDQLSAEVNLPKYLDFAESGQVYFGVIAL
# [9] = molecular target: Tumor necrosis factor (Mus musculus) (UniProt P06804); test: Tested for inhibition of Tumor necrosis factor, alpha in LPS-stimulated mice at a dose of 30 mg/kg
# [10] = molecular target: Tumor necrosis factor (Mus musculus) (UniProt P06804); test: Tested for inhibition of Tumor necrosis factor, alpha in LPS-stimulated mice at a dose of 10 mg/kg; Not statistically significant.; details: at 10 mg/kg
# [11] = test system: Mus musculus; test: Tested for plasma level after 90 min of 10 mg/kg dose administered in mice; Not detected.; format: ADME, organism-based; set-up: dose 10 mg/kg; details: in vivo, 1.5 h; how it was run: as §1
SMILES,concentration at 1.5 h [1] [ng/mL],concentration at 1.5 h [2] [ng/mL],logP [3],Kd [4] [nM],Tm [7] [°C],Activity [11],EC50 [5] [nM],EC50 [6] [nM],inhibition [8] [%],inhibition [9] [%],inhibition [10]
Cc1ccc(-n2nc(C(C)(C)C)cc2NC(=O)Nc2ccc(OCCN3CCOCC3)c3ccccc23)cn1,13000,54000,3.6,0.18,61.3,,19,530,86,87,
COc1ccc(CCOc2ccc(NC(=O)Nc3cc(C(C)(C)C)nn3-c3ccc(C)cc3)c3ccccc23)cc1OC,,,,3.5,57.3,,,,,,
Cc1ccc(-n2nc(C(C)(C)C)cc2NC(=O)Nc2ccc(OCCn3ccnc3)c3ccccc23)cc1,,7000,,0.074,62.4,,36,1100,,81,
Cc1ccc(-n2nc(C(C)(C)C)cc2NC(=O)Nc2ccc(OCCc3ccncc3)c3ccccc23)cc1,,30000,,0.1,62.4,,20,820,,88,
Cc1ccc(-n2nc(C(C)(C)C)cc2NC(=O)Nc2ccc(OCCN3C[C@@H](C)O[C@@H](C)C3)c3ccccc23)cc1,,,,1.5,58.4,,,,,,
COc1ccc(-n2nc(C(C)(C)C)cc2NC(=O)Nc2ccc(OCCN3CCOCC3)c3ccccc23)cn1,,80000,,0.87,59.1,,42,> 10000,,40,
CCOc1ccc(NC(=O)Nc2cc(C(C)(C)C)nn2-c2ccc(C)cc2)c2ccccc12,,,,11,55.5,,,,,,
CC(C)c1cc(NC(=O)Nc2ccc(OCCN3CCOCC3)c3ccccc23)n(-c2ccccc2)n1,,,,3.4,56.6,,,,,,
CC(=O)Nc1ccc(-n2nc(C(C)(C)C)cc2NC(=O)Nc2ccc(OCCN3CCOCC3)c3ccccc23)cc1,,,,64,53.4,,,,,,
CC(C)(C)c1cc(NC(=O)Nc2ccc(OCCN3CCOCC3)c3ccccc23)n(-c2cccc(N)c2)n1,1400,,,0.23,60.9,,11,1600,,,inactive
CC(=O)Nc1cccc(-n2nc(C(C)(C)C)cc2NC(=O)Nc2ccc(OCCN3CCOCC3)c3ccccc23)c1,,,,9.9,55.9,,,,,,
Cc1ccc(-n2nc(C(C)(C)C)cc2NC(=O)Nc2ccc(OCCN3CCCCC3)c3ccccc23)cc1,,,,14,55.4,,,,,,
Cc1ccc(-n2nc(C(C)(C)C)cc2NC(=O)Nc2ccc(OCCc3cccnc3)c3ccccc23)cc1,,,,0.52,59.8,,,,,,
Cc1ccc(-n2nc(C(C)(C)C)cc2NC(=O)Nc2ccc(OCCN3CC[S+]([O-])CC3)c3ccccc23)cc1,,62800,,0.4,60.2,,50,1300,,84,

# Continued, in another order:
concentration at 1.5 h [1] [ng/mL],concentration at 1.5 h [2] [ng/mL],logP [3],Kd [4] [nM],Tm [7] [°C],Activity [11],SMILES,EC50 [5] [nM],EC50 [6] [nM],inhibition [8] [%],inhibition [9] [%],inhibition [10]
30000,75000,4.6,,63.5,,Cc1ccc(-n2nc(C(C)(C)C)cc2NC(=O)Nc2ccc(OCCN3CCOCC3)c3ccccc23)cc1 [DORAMAPIMOD],18,780,63,84,
,,,64,53.4,,CC(C)(C)c1cc(NC(=O)Nc2ccc(OCCN3CCOCC3)c3ccccc23)n(Cc2ccccc2)n1,,,,,
,,,5.9,56.6,,Cc1ccc(-n2nc(C(C)(C)C)cc2NC(=O)Nc2ccc(OCCN3CCSCC3)c3ccccc23)cc1,,,,,
5400,38000,,0.23,61,,CC(C)(C)c1cc(NC(=O)Nc2ccc(OCCN3CCOCC3)c3ccccc23)n(-c2ccccc2)n1,9,3400,57,81,
,,,1.9,58.1,,CC1(c2cc(NC(=O)Nc3ccc(OCCN4CCOCC4)c4ccccc34)n(-c3ccccc3)n2)CCCCC1,,,,,
,,,56,53,,Cc1ccc(-n2nc(C(C)(C)CO)cc2NC(=O)Nc2ccc(OCCN3CCOCC3)c3ccccc23)cc1,,,,,
,,,26,54.5,,Cn1nc(C(C)(C)C)cc1NC(=O)Nc1ccc(OCCN2CCOCC2)c2ccccc12,,,,,
,,,0.16,61.4,Not Active,CC(C)(C)c1cc(NC(=O)Nc2ccc(OCCN3CCOCC3)c3ccccc23)n(-c2ccc(N)cc2)n1,9,440,,,inactive
4200,25000,,0.096,62.1,,Cc1ccc(-n2nc(C(C)(C)C)cc2NC(=O)Nc2ccc(OCCN3C[C@H](C)O[C@@H](C)C3)c3ccccc23)cc1,16,770,,50,inactive
,,,23,54.8,,CC(C)(C)c1cc(NC(=O)Nc2ccc(OCCN3CCOCC3)c3ccccc23)n(C2CCCCC2)n1,,,,,
,,,2400,49.1,,O=C(Nc1ccc(OCCN2CCOCC2)c2ccccc12)Nc1ccnn1-c1ccccc1,,,,,
,,,12,55.6,,Cc1ccc(-n2nc(C(C)(C)C)cc2NC(=O)Nc2ccc(OCCN3CCNCC3)c3ccccc23)cc1,,,,,
